Measured values taken from ChEMBL document CHEMBL1649417, “α,β-Unsaturated carbonyl system of chalcone-based derivatives is responsible for broad inhibition of proteasomal activity and preferential killing of human papilloma virus (HPV) positive cervical cancer cells” (J Med Chem, 2011).
Activity calls are given as the source filed them. The calls are words filed in the database; no cut-off is given here.

Legend:
[1] = Inhibition of trypsin-like activity of 20S proteasome isolated from human LCL after 30 mins by fluorimetric analysis
In short: (§1)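 Semipurified proteasome from lymphoblastoid cells: glass-bead lysis in Tris pH 7.5/MgCl2/DTT/2 mM ATP/sucrose buffer, differential and 100,000g ultracentrifugation. Preincubated with inhibitor 30 min at 37°C, then 45 min at 37°C with Suc-LLVY-AMC (chymotrypsin-like), Boc-LRR-AMC (trypsin-like) or Ac-YVAD-AMC (caspase/PGPH-like) in 50 mM Tris pH 7.5, 5 mM MgCl2, 1 mM DTT. Quenched with 1% SDS; ex 380/em 440 nm; percent inhibition versus untreated.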

[2] = Inhibition of chymotrypsin-like activity of 20S proteasome isolated from human LCL after 30 mins by fluorimetric analysis; in short: as §1
[3] = system: CaSki (Homo sapiens); experiment: Cytotoxicity against CaSki transformed human cervical carcinoma cells after 48 hrs by XTT assay
[4] = Inhibition of PGPH-like activity of 20S proteasome isolated from human LCL after 30 mins by fluorimetric analysis; in short: as §1
[5] = system: HeLa; experiment: Cytotoxicity against HPV18 transformed human HeLa cells after 48 hrs by XTT assay; assay type: functional, cell-based
In short: (§2)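 ATCC lines grown in DMEM with 10% FBS, penicillin/streptomycin, 5% CO2; 1,000 cells/well exposed to compound (HeLa and CaSki tested over 100 to 0.01 µM). After treatment, XTT labeling mixture for 4 h, absorbance at 450 nm. Triplicate runs; IC50 is the average of three independent determinations.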

[6] = system: HeLa; experiment: Increase of polyubiquitinated accumulation in human HeLa cells at 10 uM after 8 hrs by immunoblotting; assay type: functional, cell-based
In short: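 HeLa cells treated 8 h with or without compound, then lysates immunoblotted for poly-ubiquitinated proteins; β-actin antibody to confirm equal loading; bortezomib positive control.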

[7] = biological target: Cathepsin D (Homo sapiens) (UniProt P07339); experiment: Inhibition of cathepsin D up to 50 uM by fluorometric analysis
[8] = system: HeLa; experiment: Inhibition of proteasome activity in human HeLa cells assessed as induction of ubiquitinG76V-FL reporter level at 5 nM after 8 hrs by luciferase assay; conditions: 1 µM, in the assay text read “at 1 µM” for “at 5 nM”
In short: (§3)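 HeLa transiently transfected with Ub(G76V)4-FL or CMV-FL control, replated 24 h later at 1×10^4 cells/well, drug added after 18 h attachment. Luciferase measured in cell lysate, RLU expressed as % of control; SE from three independent experiments.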

[9] = system: HeLa; experiment: Inhibition of proteasome activity in human HeLa cells assessed as induction of ubiquitinG76V-FL reporter level at 1 uM after 8 hrs by luciferase assay; in short: as §3
[10] = Inhibition of calpain up to 50 uM by fluorometric analysis
[11] = system: SiHa; experiment: Cytotoxicity against HPV16 transformed human SiHa cells after 48 hrs by XTT assay; assay type: functional, cell-based; in short: as §2
[12] = system: ME-180; experiment: Cytotoxicity against HPV58 transformed human ME180 cells after 48 hrs by XTT assay; assay type: functional, cell-based; in short: as §2
[13] = Cytotoxicity against human keratinocytes assessed as effect on cell viability at 1.6 to 25 uM after 48 hrs by XTT assay; assay type: cell-based; conditions: keratinocyte
In short: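 Primary keratinocytes cultured in defined Keratinocyte-SFM, treated 48 h at the indicated concentrations, 1,000 cells/well. XTT reagent for 4 h, absorbance at 450 nm; viability plotted as fraction of untreated control cultures; triplicate.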

Sequence of Cathepsin D (Homo sapiens) (P07339 65-162 limits assumed): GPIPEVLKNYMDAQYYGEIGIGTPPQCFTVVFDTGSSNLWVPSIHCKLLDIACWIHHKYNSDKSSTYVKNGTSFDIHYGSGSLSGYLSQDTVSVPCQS
Sequence of Cathepsin D (Homo sapiens) (P07339 169-412 limits assumed): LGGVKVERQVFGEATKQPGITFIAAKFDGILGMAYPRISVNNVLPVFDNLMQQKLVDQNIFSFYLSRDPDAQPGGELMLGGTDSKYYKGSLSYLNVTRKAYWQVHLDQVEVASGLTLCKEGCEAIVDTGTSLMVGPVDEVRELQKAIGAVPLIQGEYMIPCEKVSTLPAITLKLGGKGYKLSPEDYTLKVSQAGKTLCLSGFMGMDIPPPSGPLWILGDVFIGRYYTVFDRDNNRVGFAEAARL

## O=C1/C(=C/c2ccc(Cl)c(Cl)c2)CN(C(=O)N[C@@H](Cc2ccc(O)cc2)C(=O)O)C/C1=C\c1ccc(Cl)c(Cl)c1
[1]
  IC50: 8.4 µM
[2]
  IC50: 4.2 µM
[3]
  IC50: 10 µM
[4]
  IC50: > 10 µM
[5]
  IC50: 10 µM
[6]
  Activity: Active

## NCCCC[C@H](NC(=O)N1C/C(=C\c2ccc(Cl)c(Cl)c2)C(=O)/C(=C/c2ccc(Cl)c(Cl)c2)C1)C(=O)O
[3]
  IC50: > 50 µM
[5]
  IC50: > 50 µM

## O=C1/C(=C/c2ccc(Cl)c(Cl)c2)CN(C(=O)N[C@@H](Cc2ccccc2)C(=O)O)C/C1=C\c1ccc(Cl)c(Cl)c1
[7]
  inhibition: inactive
[1]
  IC50: 6.6 µM
[2]
  IC50: 4.8 µM
[8]
  inhibition: Active
[9]
  inhibition: Active
[10]
  inhibition: inactive
[11]
  Activity: Dose-dependent effect
[3]
  IC50: 1.5 µM
[4]
  IC50: 6.2 µM
[12]
  Activity: Dose-dependent effect
[5]
  IC50: 0.32 µM
[13]
  Activity: Non-toxic
[6]
  Activity: Active

## N=C(N)NCCC[C@H](NC(=O)N1C/C(=C\c2ccc(Cl)c(Cl)c2)C(=O)/C(=C/c2ccc(Cl)c(Cl)c2)C1)C(=O)N[C@@H](CCCCN)C(=O)O
[3]
  IC50: > 50 µM
[5]
  IC50: > 50 µM

## CC(C)C[C@H](NC(=O)[C@H](Cc1ccccc1)NC(=O)c1cnccn1)B(O)O
[8]
  inhibition: Active
[9]
  inhibition: Active

## N=C(N)NCCC[C@H](NC(=O)[C@H](CCCCN)NC(=O)N1C/C(=C\c2ccc(Cl)c(Cl)c2)C(=O)/C(=C/c2ccc(Cl)c(Cl)c2)C1)C(=O)O
[3]
  IC50: > 50 µM
[5]
  IC50: > 50 µM

## CN1C/C(=C\c2ccc(B(O)O)cc2)C(=O)/C(=C/c2ccc(B(O)O)cc2)C1
[3]
  IC50: 9 µM
[5]
  IC50: 8 µM

## O=C1/C(=C/c2ccc(Cl)c(Cl)c2)CN(C(=O)N[C@@H](Cc2ccccc2)C(=O)N[C@@H](Cc2ccc(O)cc2)C(=O)O)C/C1=C\c1ccc(Cl)c(Cl)c1
[3]
  IC50: > 50 µM
[5]
  IC50: > 50 µM

## O=C(O)CC[C@H](NC(=O)N1C/C(=C\c2ccc(Cl)c(Cl)c2)C(=O)/C(=C/c2ccc(Cl)c(Cl)c2)C1)C(=O)N[C@@H](CC(=O)O)C(=O)O
[3]
  IC50: > 50 µM
[5]
  IC50: > 50 µM

## O=C(O)CC[C@H](NC(=O)N1C/C(=C\c2ccc(Cl)c(Cl)c2)C(=O)/C(=C/c2ccc(Cl)c(Cl)c2)C1)C(=O)O
[3]
  IC50: > 50 µM
[5]
  IC50: > 50 µM
[6]
  Activity: inactive

## CC(C)C[C@H](NC(=O)N1C/C(=C\c2ccc(Cl)c(Cl)c2)C(=O)/C(=C/c2ccc(Cl)c(Cl)c2)C1)C(=O)O
[1]
  IC50: > 10 µM
[2]
  IC50: 9.3 µM
[3]
  IC50: 20 µM
[4]
  IC50: > 10 µM
[5]
  IC50: 10 µM
[6]
  Activity: Active
